Results from ChEMBL document CHEMBL1149562, “Identification and optimization of novel 1,3,4-oxadiazole EP1 receptor antagonists” (Bioorg Med Chem Lett, 2007).

What was measured:
[1] = target: T1, Prostaglandin E2 receptor EP1 subtype (Homo sapiens, UniProt P34995); assay: Displacement of [3H]PGE2 from human recombinant EP1 receptor expressed in CHO cell membrane; assay type: cell membranes
T1 sequence (P34995 whole entry): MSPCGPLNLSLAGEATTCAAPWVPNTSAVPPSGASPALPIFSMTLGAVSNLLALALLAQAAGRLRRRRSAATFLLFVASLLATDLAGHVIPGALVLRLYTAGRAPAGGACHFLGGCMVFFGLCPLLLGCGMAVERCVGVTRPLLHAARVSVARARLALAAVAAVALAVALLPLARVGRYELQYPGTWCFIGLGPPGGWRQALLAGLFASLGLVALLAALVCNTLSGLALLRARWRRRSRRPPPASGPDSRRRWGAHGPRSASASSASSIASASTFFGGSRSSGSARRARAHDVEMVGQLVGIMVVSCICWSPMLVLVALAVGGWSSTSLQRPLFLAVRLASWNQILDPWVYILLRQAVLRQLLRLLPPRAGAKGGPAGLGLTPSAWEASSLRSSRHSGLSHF
Method in brief: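 Radioligand binding using [3H]-PGE2 on membranes of CHO cells expressing recombinant human EP1 receptor; affinity expressed as pIC50. Values are means of at least three experiments.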

[2] = target: T1, Prostaglandin E2 receptor EP1 subtype; assay: Antagonist activity at human recombinant EP1 receptor expressed in CHO cells assessed as inhibition of PGE2-induced calcium mobilization by FLIPR; assay type: functional, cell-based
Method in brief: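 Functional antagonism in CHO cells expressing recombinant human EP1 receptor; blockade of PGE2-driven intracellular Ca2+ mobilization read by FLIPR, reported as pKi. Values are means of at least three experiments, with some from two.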

SMILES	IC50 ([1]; read-out: Log IC50 (converted)) [nM]	Ki [2] [nM]	IC50 ([1]; read-out: IC50) [nM]
Cc1ccc(S(=O)(=O)N(CC(=O)NCCc2ccc(Cl)cc2)c2ccccc2C)cc1	251		
CCOc1ccc(Cc2nnc(CN(c3cccc(Cl)c3C)S(=O)(=O)c3ccc(C)cc3)o2)cc1	3.98	50.1	
CCc1ccccc1N(Cc1nnc(Cc2ccccc2)o1)S(=O)(=O)c1ccc(C)cc1	1000	398	
CCc1ccccc1N(Cc1nnc(Cc2ccc(OC)cc2)o1)S(=O)(=O)c1ccc(C)cc1		631	126
CCOc1ccc(Cc2nnc(CN(c3ccccc3CC)S(=O)(=O)c3ccc(C)cc3)o2)cc1	126	39.8	
COc1ccc(Cc2nnc(CN(c3cccc(C(F)(F)F)c3C)S(=O)(=O)c3ccc(C)cc3)o2)cc1	63.1	398	
Cc1ccc(S(=O)(=O)N(Cc2nnc(Cc3ccc(C(F)(F)F)cc3)o2)c2cccc(Cl)c2C)cc1	50.1	158	
Cc1ccc(S(=O)(=O)N(Cc2nnc(Cc3ccccc3Cl)o2)c2cccc(Cl)c2C)cc1	79.4	398	
Cc1ccc(S(=O)(=O)N(Cc2nnc(Cc3cccc(Cl)c3)o2)c2cccc(Cl)c2C)cc1	158	2000	
Cc1ccc(S(=O)(=O)N(Cc2nnc(Cc3c(Cl)cccc3Cl)o2)c2cccc(Cl)c2C)cc1	63.1	501	
Cc1ccc(S(=O)(=O)N(Cc2nnc(Cc3ccc(Cl)cc3Cl)o2)c2cccc(Cl)c2C)cc1	63.1	1000	
COc1ccc(Nc2nnc(CN(c3cccc(Cl)c3Cl)S(=O)(=O)c3ccc(C(F)(F)F)cc3)o2)cc1	7.94	63.1	
COc1ccc(Cc2nnc(CN(c3cccc(Cl)c3Cl)S(=O)(=O)c3ccc(Cl)cc3)o2)cc1	20	63.1	
CCc1ccccc1N(Cc1nnc(COc2ccc(OC)cc2)o1)S(=O)(=O)c1ccc(C)cc1	25.1	126	
CCc1ccccc1N(Cc1nnc(CNc2ccc(OC)cc2)o1)S(=O)(=O)c1ccc(C)cc1	501	794	
CCOc1ccc(Cc2nnc(CN(c3cccc(Cl)c3Cl)S(=O)(=O)c3ccc(C(F)(F)F)cc3)o2)cc1	2.51	6.31	

SMILES	IC50 ([1]; read-out: Log IC50 (converted)) [nM]	Ki [2] [nM]	IC50 ([1]; read-out: IC50) [nM]
COc1ccc(NCc2nnc(CN(c3cccc(Cl)c3C)S(=O)(=O)c3ccc(C)cc3)o2)cc1	20	79.4	
COc1ccc(Nc2nnc(CN(c3cccc(Cl)c3C)S(=O)(=O)c3ccc(C)cc3)o2)cc1	31.6	79.4	
Cc1ccc(S(=O)(=O)N(Cc2nnc(Cc3ccccc3F)o2)c2cccc(Cl)c2C)cc1	501	631	
CCc1ccccc1N(CC(=O)NCc1ccc(OC)cc1)S(=O)(=O)c1ccc(C)cc1			25
CCc1ccccc1N(CC(=O)NCCc1ccc(OC)c(OC)c1)S(=O)(=O)c1ccc(C)cc1	7.94		
CCc1ccccc1N(CC(=O)OCc1ccc(OC)cc1)S(=O)(=O)c1ccc(C)cc1			63
CCc1ccccc1N(Cc1nnc(Oc2ccc(OC)cc2)o1)S(=O)(=O)c1ccc(C)cc1	> 1000	100	
COc1ccc(Nc2nnc(CN(c3cccc(Cl)c3Cl)S(=O)(=O)c3ccc(C)cc3)o2)cc1	39.8	50.1	
Cc1ccc(S(=O)(=O)N(Cc2nnc(Cc3ccc(F)cc3)o2)c2cccc(Cl)c2C)cc1	200	501	
COc1ccc(Cc2nnc(CN(c3cccc(Cl)c3C)S(=O)(=O)c3ccc(C)cc3)o2)cc1	6.31	39.8	
COc1ccc(Cc2nnc(CN(c3cccc(Cl)c3Cl)S(=O)(=O)c3ccc(C)cc3)o2)cc1	7.94	39.8	
Cc1ccc(S(=O)(=O)N(Cc2nnc(Cc3cccc(F)c3)o2)c2cccc(Cl)c2C)cc1	316	501	
CCc1ccccc1N(Cc1nnc(Cc2ccc(Cl)cc2)o1)S(=O)(=O)c1ccc(C)cc1	398	316	
Cc1ccc(S(=O)(=O)N(Cc2nnc(Cc3ccc(N(C)C)cc3)o2)c2cccc(Cl)c2C)cc1	12.6	20	
CCOc1ccc(Cc2nnc(CN(c3cccc(Cl)c3Cl)S(=O)(=O)c3ccc(C)cc3)o2)cc1	6.31	31.6	
